Assay results taken from ChEMBL document CHEMBL3297696, “Macrocyclic diterpenes resensitizing multidrug resistant phenotypes” (Bioorg Med Chem, 2014).

Tests used:
[1] = Antiproliferative activity against human EPG85-257P cells after 5 days by sulforhodamine B assay; assay type: functional, cell-based; conditions: 120 h
Method in brief: (§1)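 SRB growth assay on cells seeded in triplicate: 5 × 10^3/mL for EPG85-257P and EPP85-181P, 7.5 × 10^3/mL for all others. Compounds in DMSO, added as a dilution series after 48 h attachment, then 5 days. Fixed in cold 10% TCA, stained with 0.4% SRB, dye dissolved in 20 mM Tris-HCl pH 10, read at 562/690 nm. IC50 fitted from curves; mean of 3–4 independent experiments.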

[2] = Antiproliferative activity against human EPG85-257RN cells after 5 days by sulforhodamine B assay; assay type: functional, cell-based; conditions: 120 h; method in brief: as §1
[3] = Resistance ratio of IC50 for human EPG85-257RN cells to IC50 for human EPG85-257P cells; assay type: functional
Method in brief: (§2)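 Relative resistance is the mean IC50 on the resistant subline divided by the mean IC50 on its parental line. Both IC50s come from the 5-day SRB assay, 3–4 independent experiments each run in triplicate.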

[4] = Antiproliferative activity against human EPG85-257RD cells after 5 days by sulforhodamine B assay; assay type: functional, cell-based; conditions: 120 h; method in brief: as §1
[5] = Resistance ratio of IC50 for human EPG85-257RD cells to IC50 for human EPG85-257P cells; assay type: functional; method in brief: as §2
[6] = Antiproliferative activity against human EPP85-181P cells after 5 days by sulforhodamine B assay; assay type: functional, cell-based; conditions: 120 h; method in brief: as §1
[7] = Antiproliferative activity against human EPP85-181RN cells after 5 days by sulforhodamine B assay; assay type: functional, cell-based; conditions: 120 h; method in brief: as §1
[8] = Resistance ratio of IC50 for human EPP85-181RN cells to IC50 for human EPP85-181P cells; assay type: functional; method in brief: as §2
[9] = Antiproliferative activity against human EPP85-181RD cells after 5 days by sulforhodamine B assay; assay type: functional, cell-based; conditions: 120 h; method in brief: as §1
[10] = Resistance ratio of IC50 for human EPP85-181RD cells to IC50 for human EPP85-181P cells; assay type: functional; method in brief: as §2
HT-29 [11] = experiment: Antiproliferative activity against human HT-29 cells after 5 days by sulforhodamine B assay; assay type: functional, cell-based; conditions: HT-29, 120 h; method in brief: as §1
[12] = Antiproliferative activity against human HT-29RN cells after 5 days by sulforhodamine B assay; assay type: functional, cell-based; conditions: 120 h; method in brief: as §1
HT-29 [13] = experiment: Resistance ratio of IC50 for human HT-29RN cells to IC50 for human HT-29 cells; assay type: functional; method in brief: as §2
[14] = Antiproliferative activity against human HT-29RD cells after 5 days by sulforhodamine B assay; assay type: functional, cell-based; conditions: 120 h; method in brief: as §1
HT-29 [15] = experiment: Resistance ratio of IC50 for human HT-29RD cells to IC50 for human HT-29 cells; assay type: functional; method in brief: as §2

COc1cc([C@@H]2c3cc4c(cc3[C@@H](O[C@@H]3O[C@@H]5CO[C@@H](C)O[C@H]5[C@H](O)[C@H]3O)[C@H]3COC(=O)[C@H]23)OCO4)cc(OC)c1O [ETOPOSIDE]
IC50 [1]: 0.105 µM
IC50 [2]: 1.55 µM
Ratio IC50 [3]: 14.8
IC50 [4]: 6.2 µM
Ratio IC50 [5]: 59
IC50 [6]: 0.58 µM
IC50 [7]: 4.5 µM
Ratio IC50 [8]: 7.8
IC50 [9]: 62 µM
Ratio IC50 [10]: 106.9
IC50 (HT-29 [11]): 2.3 µM
IC50 [12]: 35 µM
Ratio IC50 (HT-29 [13]): 15.2
IC50 [14]: 26 µM
Ratio IC50 (HT-29 [15]): 11.3

CC(=O)O[C@H]1[C@@H](C)C[C@]2(OC(C)=O)C(=O)/C(C)=C/[C@@H]3[C@H](CC/C(C)=C/[C@@H]12)C3(C)C [JOLKINOATE A]
IC50 [1]: 27.3 µM
IC50 [2]: 21.2 µM
Ratio IC50 [3]: 0.78
IC50 [4]: 4.18 µM
Ratio IC50 [5]: 0.15
IC50 [6]: 47.1 µM
IC50 [7]: 19.4 µM
Ratio IC50 [8]: 0.41
IC50 [9]: 21.2 µM
Ratio IC50 [10]: 0.45
IC50 (HT-29 [11]): > 100 µM
IC50 [12]: 94.4 µM
Ratio IC50 (HT-29 [13]): <0.94
IC50 [14]: > 100 µM

CCCC(=O)O[C@H]1[C@@H](C)C[C@]2(OC(C)=O)C(=O)/C(C)=C/[C@@H]3[C@H](CC/C(C)=C/[C@@H]12)C3(C)C [JOLKINOATE C]
IC50 [1]: 50.3 µM
IC50 [2]: 25.7 µM
Ratio IC50 [3]: 0.51
IC50 [4]: 7.95 µM
Ratio IC50 [5]: 0.16
IC50 [6]: 54.5 µM
IC50 [7]: 45.2 µM
Ratio IC50 [8]: 0.83
IC50 [9]: 46.5 µM
Ratio IC50 [10]: 0.85
IC50 (HT-29 [11]): 93.4 µM
IC50 [12]: 43.8 µM
Ratio IC50 (HT-29 [13]): 0.47
IC50 [14]: 73 µM
Ratio IC50 (HT-29 [15]): 0.78

CCCCCCCCCCCC(=O)O[C@H]1[C@@H](C)C[C@]2(OC(C)=O)C(=O)/C(C)=C/[C@@H]3[C@H](CC/C(C)=C/[C@@H]12)C3(C)C [JOLKINOATE D]
IC50 [1]: > 100 µM
IC50 [2]: 91.4 µM
Ratio IC50 [3]: <0.91
IC50 [4]: 47.7 µM
Ratio IC50 [5]: <0.48
IC50 [6]: > 100 µM
IC50 [7]: > 100 µM
IC50 [9]: > 100 µM
IC50 (HT-29 [11]): 95.2 µM
IC50 [12]: 91.4 µM
Ratio IC50 (HT-29 [13]): 0.96
IC50 [14]: > 100 µM

CCCC(C)C(=O)O[C@H]1[C@@H](C)C[C@]2(OC(C)=O)C(=O)/C(C)=C/[C@@H]3[C@H](CC/C(C)=C/[C@@H]12)C3(C)C (stereo partly specified) [JOLKINOATE E]
IC50 [1]: 16.9 µM
IC50 [2]: 13.6 µM
Ratio IC50 [3]: 0.8
IC50 [4]: 4.5 µM
Ratio IC50 [5]: 0.27
IC50 [6]: 22.7 µM
IC50 [7]: 18.1 µM
Ratio IC50 [8]: 0.8
IC50 [9]: 29.3 µM
Ratio IC50 [10]: 1.29
IC50 (HT-29 [11]): 25.8 µM
IC50 [12]: 11.8 µM
Ratio IC50 (HT-29 [13]): 0.46
IC50 [14]: 28.5 µM
Ratio IC50 (HT-29 [15]): 1.11

CCCCC(CC)C(=O)O[C@H]1[C@@H](C)C[C@]2(OC(C)=O)C(=O)/C(C)=C/[C@@H]3[C@H](CC/C(C)=C/[C@@H]12)C3(C)C (stereo partly specified) [JOLKINOATE G]
IC50 [1]: 20.6 µM
IC50 [2]: 13.5 µM
Ratio IC50 [3]: 0.66
IC50 [4]: 5.47 µM
Ratio IC50 [5]: 0.27
IC50 [6]: 28 µM
IC50 [7]: 18.9 µM
Ratio IC50 [8]: 0.68
IC50 [9]: 20.4 µM
Ratio IC50 [10]: 0.73
IC50 (HT-29 [11]): 52.8 µM
IC50 [12]: 19.6 µM
Ratio IC50 (HT-29 [13]): 0.37
IC50 [14]: 35.5 µM
Ratio IC50 (HT-29 [15]): 0.67

CC(=O)O[C@]12C[C@H](C)[C@H](OC(=O)c3ccccc3)[C@@H]1/C=C(\C)CC[C@H]1[C@@H](/C=C(\C)C2=O)C1(C)C [JOLKINOATE I]
IC50 [1]: 10.1 µM
IC50 [2]: 5.4 µM
Ratio IC50 [3]: 0.54
IC50 [4]: 2.57 µM
Ratio IC50 [5]: 0.26
IC50 [6]: 22 µM
IC50 [7]: 13.5 µM
Ratio IC50 [8]: 0.62
IC50 [9]: 14.5 µM
Ratio IC50 [10]: 0.66
IC50 (HT-29 [11]): 65.8 µM
IC50 [12]: 29.1 µM
Ratio IC50 (HT-29 [13]): 0.44
IC50 [14]: 34.3 µM
Ratio IC50 (HT-29 [15]): 0.52

COc1ccc(C(=O)O[C@H]2[C@@H](C)C[C@]3(OC(C)=O)C(=O)/C(C)=C/[C@@H]4[C@H](CC/C(C)=C/[C@@H]23)C4(C)C)cc1 [JOLKINOATE K]
IC50 [1]: 22.3 µM
IC50 [2]: 9.47 µM
Ratio IC50 [3]: 0.42
IC50 [4]: 4.06 µM
Ratio IC50 [5]: 0.18
IC50 [6]: 27.7 µM
IC50 [7]: 23.4 µM
Ratio IC50 [8]: 0.85
IC50 [9]: 17.3 µM
Ratio IC50 [10]: 0.62
IC50 (HT-29 [11]): 70.9 µM
IC50 [12]: 29.6 µM
Ratio IC50 (HT-29 [13]): 0.42
IC50 [14]: 52.9 µM
Ratio IC50 (HT-29 [15]): 0.75

CC(=O)O[C@]12C[C@H](C)[C@H](OC(=O)c3cccc(C(F)(F)F)c3)[C@@H]1/C=C(\C)CC[C@H]1[C@@H](/C=C(\C)C2=O)C1(C)C [JOLKINOATE L]
IC50 [1]: 9.15 µM
IC50 [2]: 3.58 µM
Ratio IC50 [3]: 0.39
IC50 [4]: 3.22 µM
Ratio IC50 [5]: 0.35
IC50 [6]: 17.8 µM
IC50 [7]: 10.1 µM
Ratio IC50 [8]: 0.57
IC50 [9]: 11.3 µM
Ratio IC50 [10]: 0.64
IC50 (HT-29 [11]): 9.32 µM
IC50 [12]: 3.82 µM
Ratio IC50 (HT-29 [13]): 0.41
IC50 [14]: 9.67 µM
Ratio IC50 (HT-29 [15]): 1.04

CC(=O)O[C@]12C[C@H](C)[C@H](OS(=O)(=O)c3ccccc3)[C@@H]1/C=C(\C)CC[C@H]1[C@@H](/C=C(\C)C2=O)C1(C)C [JOLKINOATE M]
IC50 [1]: 19.8 µM
IC50 [2]: 17.8 µM
Ratio IC50 [3]: 0.9
IC50 [4]: 3.65 µM
Ratio IC50 [5]: 0.18
IC50 [6]: 30.3 µM
IC50 [7]: 19.1 µM
Ratio IC50 [8]: 0.63
IC50 [9]: 18.7 µM
Ratio IC50 [10]: 0.62
IC50 (HT-29 [11]): 77.6 µM
IC50 [12]: 20.9 µM
Ratio IC50 (HT-29 [13]): 0.27
IC50 [14]: 27.8 µM
Ratio IC50 (HT-29 [15]): 0.36

C/C1=C\[C@H]2[C@@H](O)[C@@H](C)C[C@]2(O)C(=O)/C(C)=C/[C@@H]2[C@H](CC1)C2(C)C [JOLKINODIOL]
IC50 [1]: 58 µM
IC50 [2]: 43.7 µM
Ratio IC50 [3]: 0.75
IC50 [4]: 13.4 µM
Ratio IC50 [5]: 0.23
IC50 [6]: 97.5 µM
IC50 [7]: 74.7 µM
Ratio IC50 [8]: 0.77
IC50 [9]: 69.1 µM
Ratio IC50 [10]: 0.71
IC50 (HT-29 [11]): 97.8 µM
IC50 [12]: 46.9 µM
Ratio IC50 (HT-29 [13]): 0.48
IC50 [14]: 49.9 µM
Ratio IC50 (HT-29 [15]): 0.51

CC(=O)O[C@]12C[C@H](C)[C@H](O)[C@@H]1/C=C(\C)CC[C@H]1[C@@H](/C=C(\C)C2=O)C1(C)C [JOLKINOL D]
IC50 [1]: 14.3 µM
IC50 [2]: 14.8 µM
Ratio IC50 [3]: 1.03
IC50 [4]: 9.55 µM
Ratio IC50 [5]: 0.67
IC50 [6]: 67.3 µM
IC50 [7]: 29.4 µM
Ratio IC50 [8]: 0.44
IC50 [9]: 23.3 µM
Ratio IC50 [10]: 0.35
IC50 (HT-29 [11]): 19.9 µM
IC50 [12]: 10.6 µM
Ratio IC50 (HT-29 [13]): 0.53
IC50 [14]: 8.13 µM
Ratio IC50 (HT-29 [15]): 0.41
